Results from ChEMBL document CHEMBL1641579, “Synthesis and biological evaluation of 7-substituted-1-(3-bromophenylamino)isoquinoline-4-carbonitriles as inhibitors of myosin light chain kinase and epidermal growth factor receptor” (Bioorg Med Chem, 2011).

Tests used:
[1] = target: T1, Dual specificity tyrosine-phosphorylation-regulated kinase 3 (Homo sapiens) (UniProt O43781); experiment: Inhibition of DYRK3 assessed as residual activity at 10 uM
T1 sequence (whole entry): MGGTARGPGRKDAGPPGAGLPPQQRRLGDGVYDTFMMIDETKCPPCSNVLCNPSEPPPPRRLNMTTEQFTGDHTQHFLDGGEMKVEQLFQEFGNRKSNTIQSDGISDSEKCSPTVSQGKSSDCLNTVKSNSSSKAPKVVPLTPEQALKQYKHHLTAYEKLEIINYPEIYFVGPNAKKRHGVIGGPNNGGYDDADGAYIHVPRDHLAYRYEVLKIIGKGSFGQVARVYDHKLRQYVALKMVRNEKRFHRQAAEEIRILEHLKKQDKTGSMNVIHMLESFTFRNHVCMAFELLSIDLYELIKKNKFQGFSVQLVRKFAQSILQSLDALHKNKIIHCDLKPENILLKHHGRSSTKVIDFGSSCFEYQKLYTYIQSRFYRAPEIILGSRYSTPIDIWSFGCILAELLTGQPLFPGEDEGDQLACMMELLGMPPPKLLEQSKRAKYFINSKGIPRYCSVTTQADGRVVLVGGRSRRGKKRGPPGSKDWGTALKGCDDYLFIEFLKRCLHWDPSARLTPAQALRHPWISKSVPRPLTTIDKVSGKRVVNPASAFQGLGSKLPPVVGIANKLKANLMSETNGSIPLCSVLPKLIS
Procedure, shortened: (§1)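 Kinase panel screen run as a radioactive activity assay at single compound concentration. Score reported as percent activity remaining relative to DMSO controls (100%).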

[2] = target: T2, Ephrin type-B receptor 3 (Homo sapiens) (UniProt P54753); experiment: Inhibition of EPHB3 assessed as residual activity at 10 uM; procedure, shortened: as §1
T2 sequence (whole entry): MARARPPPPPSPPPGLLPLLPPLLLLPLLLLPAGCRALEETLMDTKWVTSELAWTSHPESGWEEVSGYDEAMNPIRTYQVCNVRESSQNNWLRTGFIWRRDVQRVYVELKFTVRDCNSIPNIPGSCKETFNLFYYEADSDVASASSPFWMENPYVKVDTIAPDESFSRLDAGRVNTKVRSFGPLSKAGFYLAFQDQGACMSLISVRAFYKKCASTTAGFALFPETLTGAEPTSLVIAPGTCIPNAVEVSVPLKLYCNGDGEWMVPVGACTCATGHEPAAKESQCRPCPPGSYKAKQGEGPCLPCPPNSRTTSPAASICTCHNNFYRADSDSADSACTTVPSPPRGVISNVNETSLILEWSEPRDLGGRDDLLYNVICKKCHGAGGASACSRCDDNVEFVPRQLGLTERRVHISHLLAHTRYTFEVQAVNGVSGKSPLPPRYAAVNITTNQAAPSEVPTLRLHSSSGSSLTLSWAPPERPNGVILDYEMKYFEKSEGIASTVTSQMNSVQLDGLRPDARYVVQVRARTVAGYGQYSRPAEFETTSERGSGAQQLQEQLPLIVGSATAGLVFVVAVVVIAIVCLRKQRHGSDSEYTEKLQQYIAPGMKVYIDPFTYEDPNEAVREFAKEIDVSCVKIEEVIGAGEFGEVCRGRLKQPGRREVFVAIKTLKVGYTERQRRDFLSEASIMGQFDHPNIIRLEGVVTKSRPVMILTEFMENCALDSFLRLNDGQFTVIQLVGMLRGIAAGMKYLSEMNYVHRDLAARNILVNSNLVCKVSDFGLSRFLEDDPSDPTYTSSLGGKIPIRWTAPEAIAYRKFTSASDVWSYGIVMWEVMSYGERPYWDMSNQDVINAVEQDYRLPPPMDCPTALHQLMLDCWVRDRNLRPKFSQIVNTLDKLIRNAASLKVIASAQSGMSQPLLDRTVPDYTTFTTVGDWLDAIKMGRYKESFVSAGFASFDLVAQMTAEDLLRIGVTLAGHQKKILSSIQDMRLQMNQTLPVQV

[3] = target: T3, Mitogen-activated protein kinase 13 (Homo sapiens) (UniProt O15264); experiment: Inhibition of P38delta assessed as residual activity at 10 uM
T3 sequence (whole entry): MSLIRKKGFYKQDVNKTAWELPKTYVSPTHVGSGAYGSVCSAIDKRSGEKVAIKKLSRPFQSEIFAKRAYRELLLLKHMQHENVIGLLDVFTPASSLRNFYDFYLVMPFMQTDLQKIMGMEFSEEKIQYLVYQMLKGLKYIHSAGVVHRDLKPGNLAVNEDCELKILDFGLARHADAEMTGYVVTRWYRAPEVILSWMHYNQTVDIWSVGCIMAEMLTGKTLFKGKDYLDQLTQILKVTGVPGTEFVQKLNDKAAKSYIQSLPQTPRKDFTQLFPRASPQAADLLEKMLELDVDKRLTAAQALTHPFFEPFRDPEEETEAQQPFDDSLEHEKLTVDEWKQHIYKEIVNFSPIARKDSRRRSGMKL
Procedure, shortened: (§2)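 Panel screen by radioactive kinase assay at a single inhibitor concentration. Score is the percent activity remaining relative to DMSO controls (100%).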

[4] = target: T4, Mitogen-activated protein kinase 15 (Homo sapiens) (UniProt Q8TD08); experiment: Inhibition of ERK8 assessed as residual activity at 10 uM; procedure, shortened: as §1
T4 sequence (whole entry): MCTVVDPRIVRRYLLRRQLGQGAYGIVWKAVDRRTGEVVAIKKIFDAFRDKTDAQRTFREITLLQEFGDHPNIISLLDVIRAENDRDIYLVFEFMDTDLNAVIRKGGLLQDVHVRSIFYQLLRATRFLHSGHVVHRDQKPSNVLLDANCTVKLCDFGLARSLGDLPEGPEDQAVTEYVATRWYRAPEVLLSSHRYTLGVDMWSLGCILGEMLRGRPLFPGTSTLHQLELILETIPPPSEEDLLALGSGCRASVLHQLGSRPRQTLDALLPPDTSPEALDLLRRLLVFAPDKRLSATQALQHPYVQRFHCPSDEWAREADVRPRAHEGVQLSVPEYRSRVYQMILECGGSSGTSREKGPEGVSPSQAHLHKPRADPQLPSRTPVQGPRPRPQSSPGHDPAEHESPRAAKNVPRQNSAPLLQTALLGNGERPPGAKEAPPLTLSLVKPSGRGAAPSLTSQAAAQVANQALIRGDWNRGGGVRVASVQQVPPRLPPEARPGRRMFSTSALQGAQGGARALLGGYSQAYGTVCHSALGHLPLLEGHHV

[5] = target: Casein kinase I isoform alpha (Homo sapiens) (UniProt P48729); experiment: Inhibition of CK1 assessed as residual activity at 10 uM; procedure, shortened: as §1
Casein kinase I isoform alpha (Homo sapiens), sequence (P48729 2-337 limits assumed): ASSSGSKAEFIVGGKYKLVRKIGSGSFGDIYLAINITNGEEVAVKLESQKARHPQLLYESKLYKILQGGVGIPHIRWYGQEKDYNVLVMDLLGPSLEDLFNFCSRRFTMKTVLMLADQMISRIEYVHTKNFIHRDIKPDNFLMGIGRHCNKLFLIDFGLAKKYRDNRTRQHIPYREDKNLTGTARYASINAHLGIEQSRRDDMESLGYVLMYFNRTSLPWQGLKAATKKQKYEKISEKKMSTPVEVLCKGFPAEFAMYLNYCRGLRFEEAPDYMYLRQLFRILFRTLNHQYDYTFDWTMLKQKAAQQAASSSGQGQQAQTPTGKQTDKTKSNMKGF

[6] = target: Mitogen-activated protein kinase 14 (Homo sapiens) (UniProt Q16539); experiment: Inhibition of p38alpha assessed as residual activity at 10 uM; procedure, shortened: as §2
Mitogen-activated protein kinase 14 (Homo sapiens), sequence (Q16539 whole entry): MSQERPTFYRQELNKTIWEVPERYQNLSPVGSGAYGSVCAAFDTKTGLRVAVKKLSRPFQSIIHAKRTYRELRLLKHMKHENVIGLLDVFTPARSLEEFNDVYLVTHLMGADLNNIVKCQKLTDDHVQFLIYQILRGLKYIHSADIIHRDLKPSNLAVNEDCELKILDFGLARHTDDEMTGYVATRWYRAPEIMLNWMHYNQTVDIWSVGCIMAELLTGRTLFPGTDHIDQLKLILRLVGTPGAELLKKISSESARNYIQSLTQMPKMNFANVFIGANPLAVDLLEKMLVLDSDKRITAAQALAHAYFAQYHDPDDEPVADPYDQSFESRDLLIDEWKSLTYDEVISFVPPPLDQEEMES

[7] = target: Serine/threonine-protein kinase MARK2 (Homo sapiens) (UniProt Q7KZI7); experiment: Inhibition of MARK2 assessed as residual activity at 10 uM; procedure, shortened: as §1
Serine/threonine-protein kinase MARK2 (Homo sapiens), sequence (Q7KZI7 whole entry): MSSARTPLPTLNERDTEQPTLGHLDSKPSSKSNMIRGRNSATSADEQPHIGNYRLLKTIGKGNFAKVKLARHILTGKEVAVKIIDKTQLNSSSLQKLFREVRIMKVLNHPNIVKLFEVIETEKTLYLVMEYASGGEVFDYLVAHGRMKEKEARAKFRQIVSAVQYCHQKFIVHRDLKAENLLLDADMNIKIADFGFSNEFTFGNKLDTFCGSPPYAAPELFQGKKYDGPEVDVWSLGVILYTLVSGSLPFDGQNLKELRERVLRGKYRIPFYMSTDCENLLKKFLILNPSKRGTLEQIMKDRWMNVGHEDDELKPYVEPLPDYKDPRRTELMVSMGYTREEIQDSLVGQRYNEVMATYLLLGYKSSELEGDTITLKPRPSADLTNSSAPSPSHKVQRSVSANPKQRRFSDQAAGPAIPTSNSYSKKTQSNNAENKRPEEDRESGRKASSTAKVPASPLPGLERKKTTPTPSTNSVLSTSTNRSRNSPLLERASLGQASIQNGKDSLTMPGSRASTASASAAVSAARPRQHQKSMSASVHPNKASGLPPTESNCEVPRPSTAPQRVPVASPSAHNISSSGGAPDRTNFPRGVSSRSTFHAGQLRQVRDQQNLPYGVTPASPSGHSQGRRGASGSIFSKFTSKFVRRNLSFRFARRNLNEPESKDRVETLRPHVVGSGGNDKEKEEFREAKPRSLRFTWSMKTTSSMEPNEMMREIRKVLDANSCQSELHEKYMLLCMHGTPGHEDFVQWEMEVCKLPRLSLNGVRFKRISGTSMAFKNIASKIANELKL

[8] = target: Mitogen-activated protein kinase kinase kinase 9 (Homo sapiens) (UniProt P80192); experiment: Inhibition of MLK1 assessed as residual activity at 10 uM; procedure, shortened: as §2
Mitogen-activated protein kinase kinase kinase 9 (Homo sapiens), sequence (P80192 whole entry, looked up): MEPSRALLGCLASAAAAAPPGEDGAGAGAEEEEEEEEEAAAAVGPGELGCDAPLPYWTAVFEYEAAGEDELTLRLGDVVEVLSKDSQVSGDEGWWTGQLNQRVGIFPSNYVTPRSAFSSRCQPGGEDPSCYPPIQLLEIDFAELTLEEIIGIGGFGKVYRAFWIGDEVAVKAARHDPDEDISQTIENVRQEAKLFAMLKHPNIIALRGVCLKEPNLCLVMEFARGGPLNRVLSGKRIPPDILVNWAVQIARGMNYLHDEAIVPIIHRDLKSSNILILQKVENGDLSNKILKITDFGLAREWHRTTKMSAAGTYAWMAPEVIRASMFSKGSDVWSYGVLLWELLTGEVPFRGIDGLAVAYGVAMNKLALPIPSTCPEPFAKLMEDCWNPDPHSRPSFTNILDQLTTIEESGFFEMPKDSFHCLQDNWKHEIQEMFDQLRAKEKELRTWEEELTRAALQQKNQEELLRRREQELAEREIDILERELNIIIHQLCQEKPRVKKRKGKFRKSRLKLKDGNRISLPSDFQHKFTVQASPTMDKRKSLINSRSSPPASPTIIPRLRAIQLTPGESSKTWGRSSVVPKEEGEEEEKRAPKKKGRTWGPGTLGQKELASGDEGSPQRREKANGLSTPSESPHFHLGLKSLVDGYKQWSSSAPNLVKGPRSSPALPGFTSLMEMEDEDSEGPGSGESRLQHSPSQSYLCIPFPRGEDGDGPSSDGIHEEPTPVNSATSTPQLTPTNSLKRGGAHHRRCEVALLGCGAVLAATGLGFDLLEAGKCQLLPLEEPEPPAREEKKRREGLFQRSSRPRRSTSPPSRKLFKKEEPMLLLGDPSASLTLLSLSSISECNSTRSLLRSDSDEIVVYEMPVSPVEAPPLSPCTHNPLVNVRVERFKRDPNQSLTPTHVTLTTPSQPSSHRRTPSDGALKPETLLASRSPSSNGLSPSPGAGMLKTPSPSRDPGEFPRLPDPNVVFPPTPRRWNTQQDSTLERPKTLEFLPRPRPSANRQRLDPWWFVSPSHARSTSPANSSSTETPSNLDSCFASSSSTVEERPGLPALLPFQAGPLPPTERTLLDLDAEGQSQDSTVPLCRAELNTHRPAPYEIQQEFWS

[9] = target: MAP kinase-interacting serine/threonine-protein kinase 2 (Homo sapiens) (UniProt Q9HBH9); experiment: Inhibition of MNK2 assessed as residual activity at 10 uM; procedure, shortened: as §2
MAP kinase-interacting serine/threonine-protein kinase 2 (Homo sapiens), sequence (Q9HBH9 whole entry, looked up): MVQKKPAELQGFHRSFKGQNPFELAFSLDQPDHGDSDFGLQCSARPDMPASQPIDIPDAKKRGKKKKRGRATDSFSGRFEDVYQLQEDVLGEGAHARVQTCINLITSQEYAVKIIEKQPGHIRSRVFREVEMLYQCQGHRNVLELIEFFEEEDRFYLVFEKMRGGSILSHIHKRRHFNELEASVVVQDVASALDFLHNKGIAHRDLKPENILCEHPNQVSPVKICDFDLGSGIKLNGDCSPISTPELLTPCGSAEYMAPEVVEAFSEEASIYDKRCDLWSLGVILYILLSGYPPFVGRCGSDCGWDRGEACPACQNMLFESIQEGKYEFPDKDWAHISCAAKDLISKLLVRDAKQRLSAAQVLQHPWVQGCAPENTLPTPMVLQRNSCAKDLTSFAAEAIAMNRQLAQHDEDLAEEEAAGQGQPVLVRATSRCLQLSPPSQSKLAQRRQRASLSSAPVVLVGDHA

Compound	Activity [1]	Activity [2]	Activity [3]	Activity [4]	Activity [5]	Activity [6]	Activity [7]	Activity [8]	Activity [9]
CN1CCN(CCC(=O)Nc2ccc3c(C#N)cnc(Nc4cccc(Br)c4)c3c2)CC1	81%	90%	77%	72%	100%	58%	100%	91%	85%
CN(C)CCCC(=O)Nc1ccc2c(C#N)cnc(Nc3cccc(Br)c3)c2c1	73%	100%	94%	75%	100%	71%	100%	87%	100%
CN(C)C/C=C/C(=O)Nc1ccc2c(C#N)cnc(Nc3cccc(Br)c3)c2c1	75%	95%	86%	78%	88%	81%	90%	82%	92%
